# Assay outcomes: PubChem BioAssay, Sanford-Burnham Center for Chemical Genomics
# G6PDH CS = counter-screen for G6PDH assay hits: L. mesenteroides G6PDH inhibition; inhibition, % at 5 µM; Purified L. mesenteroides G6PDH, diaphorase/resazurin coupled fluorescence, 45 min; actives 0.12% (n = 200,000); in the data active = inhibition above about 50%
# HKDC1 inhibitor = inhibitors of human hexokinase HKDC1. Q2TB90. recombinant HKDC1, G6PDH/diaphorase resazurin coupled fluorescence. inhibition, % at 20 µM. actives 0.16% (n = 340,000);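 active = inhibition above about 35% when tested at 20 µM, limit read from the data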;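 note: plate controls were DMSO wells with enzyme for no effect and DMSO wells lacking enzyme for full effect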
# Target sequence (Q2TB90 whole entry, looked up): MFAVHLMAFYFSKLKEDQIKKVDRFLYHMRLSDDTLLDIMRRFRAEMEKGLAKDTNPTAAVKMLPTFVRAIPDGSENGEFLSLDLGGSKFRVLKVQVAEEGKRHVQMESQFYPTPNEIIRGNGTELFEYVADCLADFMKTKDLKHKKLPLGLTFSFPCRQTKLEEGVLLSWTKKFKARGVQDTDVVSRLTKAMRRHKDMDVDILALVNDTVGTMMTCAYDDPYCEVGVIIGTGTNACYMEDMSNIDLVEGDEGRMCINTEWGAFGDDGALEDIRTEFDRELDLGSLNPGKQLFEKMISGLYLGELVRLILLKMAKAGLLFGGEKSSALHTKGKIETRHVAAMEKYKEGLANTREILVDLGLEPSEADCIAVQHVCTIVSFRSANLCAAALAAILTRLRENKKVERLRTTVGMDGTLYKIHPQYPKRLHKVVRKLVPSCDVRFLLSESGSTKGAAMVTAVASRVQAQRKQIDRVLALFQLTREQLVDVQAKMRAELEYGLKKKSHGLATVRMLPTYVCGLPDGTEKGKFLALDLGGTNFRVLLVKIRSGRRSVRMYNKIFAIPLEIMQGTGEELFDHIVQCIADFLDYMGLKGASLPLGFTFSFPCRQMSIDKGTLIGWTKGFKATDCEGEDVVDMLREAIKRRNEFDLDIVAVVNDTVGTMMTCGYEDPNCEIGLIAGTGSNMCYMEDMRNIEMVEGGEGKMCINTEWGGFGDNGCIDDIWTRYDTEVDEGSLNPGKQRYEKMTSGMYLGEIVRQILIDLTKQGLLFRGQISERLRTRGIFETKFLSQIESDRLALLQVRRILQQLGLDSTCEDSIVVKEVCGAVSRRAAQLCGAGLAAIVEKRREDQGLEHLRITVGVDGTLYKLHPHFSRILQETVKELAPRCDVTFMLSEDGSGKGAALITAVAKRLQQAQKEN
#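 Test system: Recombinant HKDC1 (HK5) hexokinase enzyme, produced in-house | Input: HKDC1 at 5 µg/mL | Buffer or medium: Tris pH 8.0 buffer with MgCl2, Tween-20, BSA, BME | Schedule: 90 min reaction incubation at room temperature, dark | Technique: Resazurin-to-resorufin fluorescence via G6PDH and diaphorase coupling, 525/613 nm | Controls: DMSO wells with and without enzyme mix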
# Diaph inh CS = counter-screen for diaphorase-based assays: diaphorase inhibitors and chemical oxidizers; diaphorase resazurin-to-resorufin fluorescence, NADH, 16 min; bacterial (C. kluyveri) enzyme, not human; inhibition, % at 20 µM; actives 0.69% (n = 190,000); AID 1217;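 active = primary screen inhibition at 20 µM above a set limit, cut at about 50% in these data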;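 note: plate controls were DMSO with full reaction for no effect and wells lacking NADH for full effect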
#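 Detection: fluorescence of resorufin formed from resazurin, Ex 544/Em 590 nm; test system: Clostridium kluyveri diaphorase enzyme; amount: 0.14 U/mL diaphorase, enzyme working solution; times: 16-min room-temperature incubation before reading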
# PfGluPho inh = PfG6PD (Plasmodium falciparum) enzyme inhibition | inhibition, % at 20 µM | actives 0.78% (n = 350,000) | PfGluPho enzyme, NADPH resazurin-diaphorase fluorescence | AID 504690;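 active = inhibition reaching at least a set limit at 20 µM in the primary screen, cut at about 59% in these data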;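 note: 0% = DMSO wells with substrate and 100% = DMSO wells lacking glucose-6-phosphate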
# Diaph act CS = diaphorase activation or chemical reduction counter-screen | Diaphorase/resazurin coupled assay, resorufin fluorescence, 16 min; stronger effect = higher value; 1 = vehicle wells, 0 = NADH-free wells | activation factor at 20 µM | actives 0.005% (n = 190,000) | AID 1229;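 active = diaphorase activity raised at least twofold by the compound at 20 µM; inactive = activation factor below 2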
#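 Assay system: Purified diaphorase enzyme from Clostridium kluyveri | Amount: Enzyme 0.07 U/mL final | Dosing: Compound 20 µM once, DMSO 1% | Timing: 16 min reaction at room temperature | Detection: Fluorescence, excitation 544 nm and emission 590 nm | Evaluation: Higher resorufin formation from activation or reduction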
# * marks the source's active call; other numbers are inactive results; nt = no result shown. In the library only some 1.3% were active in any assay of this set; here they are far more common.
SMILES,G6PDH CS,HKDC1 inhibitor,Diaph inh CS,PfGluPho inh,Diaph act CS
Cc1nc2ccccc2n1CCc1nc2c3ccccc3nc(=S)n2[nH]1,-1,4,89*,19,0.1
O=C(CSc1cn(CCNC(=O)c2c(F)cccc2F)c2ccccc12)NCC1CCCO1 (centres undefined),nt,-8,nt,10,nt
CCOc1cc(CNc2ccc3[nH]c(=O)[nH]c3c2)ccc1OCC(=O)NC(C)(C)C,-43,2,66*,41,0.3
COc1cc(OC)c(-c2c3cc(O)c(=O)cc-3oc3cc(O)c(O)cc23)cc1OC,14,-7,81*,-91,0.2
COc1ccc(C2CC(=O)N3CN(c4ccccc4F)CSC3=C2C#N)cc1OC (centres undefined),11,8,53*,68*,0.5
O=C(Oc1nsnc1N1CCOCC1)N(c1ccccc1)c1ccccc1,6,-4,4,17,1
COc1cc(N2C(=O)C=CC2=O)c(OC)cc1Cl,nt,-6,nt,72*,nt
NC(=O)NCCC1=CCCCC1,-3,-3,4,3,1
Cc1ccc(CNC(=O)c2ccccc2NC(=O)C2=CSCCO2)cc1,nt,1,nt,-10,nt
Cc1cc(OCC(=O)Nc2cccnc2)c2c(C)cc(=O)oc2c1,nt,1,nt,11,nt
O=C(CS(=O)(=O)c1cn(Cc2ccc(F)cc2)c2ccccc12)N1CCOCC1,8,5,69*,-6,0.3
O=c1c(O[C@@H]2O[C@H](CO)[C@H](O)[C@H](O)[C@H]2O)c(-c2ccc(O)c(O)c2)oc2cc(O)cc(O)c12,28,nt,56*,nt,0.4
Cc1cc(C(=O)N/N=C/c2ccc(O)c(O)c2O)c(C)n1-c1ccccc1,-3,18,89*,48,0.1
CCCC(=O)OCCNc1cc(Sc2nccn2C)c2nonc2c1[N+](=O)[O-],11,7,22,43,0.8
C=CCNc1nc(NCc2ccccc2)c(C#N)c2c1CN(C)CC2,12,10,63*,57,0.4
CCN(CC)S(=O)(=O)c1cc(C(=O)N2CCc3ccccc32)ccc1Cl,7,-6,7,-7,0.9
CC(C)c1ccc(S(=O)(=O)/N=C2/C=CC(=O)c3ccccc32)cc1,55*,nt,31,nt,0.7
CC(C)c1nc2sc3c(SCC(=O)NCc4ccco4)ncnc3c2c2c1CCC2,16,15,56*,8,0.4
O=C1CC2(CCCCC2)CC(=O)N1CCc1ccccc1,nt,-4,nt,13,nt
CC(C)NC[C@@H](O)c1ccc(O)c(O)c1,63*,5,62*,52,0.4
CCC(=O)N(C)/C=C1\Sc2ccccc2C1=O,3,4,9,-7,0.9
O=C(CSc1ncnc2sc3c(c12)CCCCC3)NCc1ccco1,3,1,13,-1,0.9
S=C(Nc1ccc2nc(-c3ccccn3)c(-c3ccccn3)nc2c1)N1CCCCC1,50*,16,nt,57,nt
CC(=O)c1ccc(N2CCN(C(=O)c3cc(-c4cccnc4)nc4ccc(Br)cc34)CC2)cc1,8,0,52*,-4,0.5
COc1cc(/C=C/C(=O)Nc2nnc(CC(C)C)s2)cc(OC)c1OC,-5,6,0,-3,1
SMILES,G6PDH CS,HKDC1 inhibitor,Diaph inh CS,PfGluPho inh,Diaph act CS
COc1ccc(-n2c(=S)[nH]c3c(oc4ccccc43)c2=O)cc1,4,12,68*,40,0.3
Cc1ccc(NC2=C(N3CCCCC3)C(=O)c3ccccc3C2=O)cc1,56*,11,12,38,0.9
O=C(/C=C/c1ccc(O)c(O)c1)c1ccc(S(=O)(=O)N2CCCCCC2)cc1,6,-2,52*,-14,0.5
CCOc1ccc(/C(CC)=N/NC(=O)C2(C)CC2(Br)Br)cc1 (centres undefined),7,-7,19,9,0.8
COc1cccc(-c2c(C(=O)N/N=C/c3cccs3)nnn2-c2nonc2N)c1,nt,11,nt,59*,nt
COc1cc(NCCCCCCCN)c2ncccc2c1,53*,12,17,30,0.8
O=C1OC(c2ccc(O)cc2)(c2ccc(O)cc2)c2ccccc21,10,2,15,-48,0.9
CCOC(=O)c1sc(NC(=O)CSc2n[nH]c(-c3ccccc3)n2)c(C#N)c1C,-30,-2,27,62*,0.7
Oc1ccc(CN2CCc3ccccc3C2)c2cccnc12,-25,-7,48,-15,0.5
COc1ccc(S(=O)(=O)Nc2ccccc2)cc1,nt,-3,nt,2,nt
Cc1sc2nc(COC(=O)c3ccc(N4CCCC(C)C4)c([N+](=O)[O-])c3)[nH]c(=O)c2c1C (centres undefined),-14,-1,-2,1,1
S=c1[nH]nc(-c2ccncc2)n1/N=C/C=C/c1ccco1,8,-9,71*,24,0.3
Cc1ccc(-n2c(-c3ccccc3)c[n+]3c2CCC3)cc1,5,-7,79*,-4,0.2
Cc1cc(C)nc(NS(=O)(=O)c2ccc(NS(=O)(=O)c3ccc(F)c(F)c3)cc2)n1,nt,nt,nt,-33,nt
CC(=O)N(Cc1ccc(F)cc1)C1=C(NCCc2ccccc2)C(=O)c2ccccc2C1=O,50*,21,49,49,0.5
CCOC(=O)c1ccc(-n2c(=S)sc3c(=O)[nH]c(C)nc32)cc1,-15,-12,16,66*,0.8
COc1ccc2c(c1)c(=O)oc1c(C)c(OCc3ccc(C(=O)O)cc3)ccc12,nt,29,nt,-22,nt
NC(=O)c1c(NC(=O)CSc2nnc(-c3ccco3)n2-c2ccccc2)sc2c1CCC2,9,3,53*,7,0.5
NC(=O)c1ccc(Oc2cccc3cccnc23)c([N+](=O)[O-])c1,18,9,12,19,0.9
NS(=O)(=O)c1ccc(CNC(=O)c2csc3c2CCCC3)cc1,0,-8,85*,10,0.2
CC[n+]1c(C)sc2cc(C)ccc21,8,-3,54*,39,0.5
O=C(N/N=C/c1cc2c(cc1[N+](=O)[O-])OCO2)c1ccc2c(c1)OCO2,nt,-2,nt,26,nt
N#Cc1c2n(c3c(=S)nc[nH]c13)CCCCC2,4,-2,54*,30,0.5
Cc1occc1-c1nnc(SCC(=O)c2cc3ccccc3oc2=O)o1,-1,-2,51*,-5,0.5
COc1ccc(C2=NOC(C(=O)NCCCN3CCOCC3)C2)cc1 (centres undefined),-5,-8,3,0,1
CC1CCN(S(=O)(=O)c2nnc(NC(=O)c3cccc([N+](=O)[O-])c3)s2)CC1,nt,6,nt,113*,nt
COc1ccc(N2CCN(C(=S)NCCc3ccccc3)CC2)cc1,nt,-3,nt,-1,nt
COc1ccc(N=C2S/C(=C\c3ccc(OC(C)C(=O)O)c(OC)c3)C(=O)N2CCc2c[nH]c3ccccc23)cc1 (centres undefined),8,-4,58*,-11,0.4
